Reference: ChEMBL document CHEMBL1817627, “Synergy-directed fractionation of botanical medicines: a case study with goldenseal (Hydrastis canadensis)” (2011)
The source made the active and inactive calls. The rule behind the calls is not given here.

Columns and labels:
[1] = tested on: Staphylococcus aureus; assay: Antimicrobial activity against wild-type Staphylococcus aureus NCTC8325-4; assay type: functional
Outline: (§1)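 Broth microdilution MIC per CLSI guidelines. Single-colony S. aureus inoculum grown to log phase in Mueller-Hinton broth, adjusted by OD600 to 1.0×10^5 CFU/mL final. Medium contains 2% DMSO (vehicle, negative control); reserpine is the positive control. Triplicate wells, with bacteria-free wells for background subtraction. OD600 read after 20 hrs at 37 °C.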

[2] = tested on: Staphylococcus aureus; assay: Antimicrobial activity against Staphylococcus aureus; assay type: functional; outline: as §1
[3] = tested on: Staphylococcus aureus; assay: Antimicrobial activity against NorA efflux pump overexpressing Staphylococcus aureus K2378; assay type: functional
Outline: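 S. aureus K2378 (norA overexpressing); single colony grown to log phase in Mueller-Hinton broth, adjusted by OD600 to 1.0×10^5 CFU/mL final; broth microdilution per CLSI in broth with 2% DMSO; triplicate wells plus bacteria-free background wells; OD600 read after 20 hrs at 37 °C; MIC = concentration with no significant difference (ANOVA) from vehicle control.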

[4] = biological target: T1, Quinolone resistance protein NorA (Staphylococcus aureus) (UniProt P0A0J7); assay: Inhibition of wild type Staphylococcus aureus NCTC8325-4 NorA assessed as time taken to inhibit ethidium bromide efflux by measuring fluorescence at 100 uM relative to control
T1 sequence (whole entry): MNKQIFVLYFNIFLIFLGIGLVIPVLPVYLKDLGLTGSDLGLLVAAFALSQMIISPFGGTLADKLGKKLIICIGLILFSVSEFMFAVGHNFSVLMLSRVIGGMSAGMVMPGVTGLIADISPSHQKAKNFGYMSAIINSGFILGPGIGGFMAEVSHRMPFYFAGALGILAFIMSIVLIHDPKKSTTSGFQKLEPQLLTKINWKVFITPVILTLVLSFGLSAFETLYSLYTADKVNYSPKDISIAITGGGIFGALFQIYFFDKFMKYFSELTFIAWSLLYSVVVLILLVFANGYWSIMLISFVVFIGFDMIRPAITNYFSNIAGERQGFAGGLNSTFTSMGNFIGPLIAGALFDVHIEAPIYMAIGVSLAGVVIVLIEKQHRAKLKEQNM
Outline: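 Cells grown in Mueller-Hinton broth to OD600 0.74, then loaded with ethidium bromide (25 μM) plus CCCP (100 μM) for 20 min at 20 °C with shaking. Diluted to OD600 0.40, pelleted and held on ice. Resuspended in fresh broth with 10% DMSO final and treatment at 100 μM final; CCCP is the control. Fluorescence (ex 530, em 600 nm) read every second for 300 s. Two-factor ANOVA versus vehicle at t = 300 s.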

[5] = tested on: Staphylococcus aureus; assay: Inhibition of Staphylococcus aureus K1758 NorA mutant assessed as inhibition of ethidium bromide efflux by measuring increase in fluorescence at 100 uM after 300 secs

| SMILES | MIC [1] [mg/L] | MIC [2] [mg/L] | MIC [3] [mg/L] | TIME [4] [h] | inhibition [5] |
| --- | --- | --- | --- | --- | --- |
| COc1ccc2cc3[n+](cc2c1OC)CCc1cc2c(cc1-3)OCO2 [BERBERINE] | 150 | 150 | 300 |  |  |
| COc1c(C)c(O)c2c(=O)cc(-c3ccc(O)cc3)oc2c1C |  |  |  | 0.0833 | inactive |
| COc1cc2oc(-c3ccc(O)cc3)cc(=O)c2c(O)c1C [8-DEMETHYLSIDEROXYLIN] |  |  | > 300 | 0.0833 | inactive |
| N#CC(C#N)=NNc1cccc(Cl)c1 |  |  |  | 0.0833 | inactive |
| COc1cc(O)c2c(=O)cc(-c3ccc(O)cc3)oc2c1C |  |  |  | 0.0833 | inactive |
